Test results reported in the RNAGym collection of RNA variant scans (doi:10.1126/science.aae0568).
Variants at the floor of the assay were thinned out.

B1: tRNA (parent)
chain: GUUCCGUUGGCGUAAUGGUAACGCGUCUCCCUCCUAAGGAGAAGACUGCGGGUUCGAGUCCCGUACGGAACG

Variants of: B1
Assay: yeast fitness relative to wild type (ratio to wild type); higher = fitter; tRNA-Arg(CCU), competitive growth, 37 C, YPD
Summary of the method: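 Variants of the tRNA-Arg(CCU) gene, chemically synthesised with a 3% per-site mutation rate at 69 sites, were placed at the native genomic locus in Saccharomyces cerevisiae. The pooled strains were competed in YPD at 37°C for 24 hours in six parallel replicates. Gene amplicons from the start population and from each end population were read by 100-nucleotide paired-end sequencing. Darwinian fitness relative to wild type came from changes in genotype frequencies; genotypes needed ≥ 100 starting reads, and estimates < 0.5 were set to 0.5.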

Variant | yeast fitness
C4A C11G U19G | ≤ 0.5
C4A C11U | 0.781
C4A C11U A37C | 0.537
C4A C11U C22A G23C A40G | ≤ 0.5
C4A C11U C29G C34A G39C | ≤ 0.5
C4A C11U C29G U32A G52A | 0.596
C4A C11U C30U G39C C55G | ≤ 0.5
C4A C22A A69U | 0.528
C4A C22A C33A G39C | ≤ 0.5
C4A C22G A40C G67A | 0.61
C4A C22G C27U | 0.522
C4A C22G C29U | 0.556
C4A C22G C33U A40U U59A | ≤ 0.5
C4A C22U C30A | 0.504
C4A C22U C60U G67C | 0.519
C4A C24A A42G | 0.603
C4A C24A G52C A57C U59A | 0.57
C4A C24G | 0.714
C4A C24G A37G G50C | ≤ 0.5
C4A C24G A69U | ≤ 0.5
C4A C24G C33G G63C | ≤ 0.5
C4A C24G C61A C66U | ≤ 0.5
C4A C24G G25C A45G C60A | ≤ 0.5
C4A C24G G44C C62G | ≤ 0.5

Variant | yeast fitness
C4A C24G G44C G68U | 0.562
C4A C24G G63A C66A | ≤ 0.5
C4A C24G U28A U35C C49U | 0.542
C4A C24U | 0.733
C4A C24U A36U G39C C46G C55A C66G | ≤ 0.5
C4A C24U A65C | 0.65
C4A C24U C29U | ≤ 0.5
C4A C24U G58A C62U | 0.587
C4A C27A G38A | 0.513
C4A C27G C29G G68U | ≤ 0.5
C4A C27G C34G A37U U64A | ≤ 0.5
C4A C27U A37G | 0.566
C4A C27U A40U G52C C60G | ≤ 0.5
C4A C27U C60G | ≤ 0.5
C4A C27U C61U | 0.62
C4A C27U C66U | 0.66
C4A C27U G39C | 0.632
C4A C29G A40U | ≤ 0.5
C4A C29G C33G A43U | ≤ 0.5
C4A C29G C34G | 0.782
C4A C29G C34G C49U | 0.557
C4A C29U C30G C49U | ≤ 0.5
C4A C29U C55U G63A | ≤ 0.5
C4A C29U G67A | ≤ 0.5

Variant | yeast fitness
C4A C30A A37C | ≤ 0.5
C4A C30A A40G | 0.74
C4A C30G A40U A45U G48A | ≤ 0.5
C4A C30G A45C C61G | ≤ 0.5
C4A C30G C31U C55A C61G G67A | ≤ 0.5
C4A C30G C49G | ≤ 0.5
C4A C30G C49U | 0.566
C4A C30G C66A | ≤ 0.5
C4A C30G G41C G68A | ≤ 0.5
C4A C30G G50A | ≤ 0.5
C4A C30G U59A | 0.528
C4A C30U A40G | 0.542
C4A C30U A57G A65U | ≤ 0.5
C4A C30U C55U | ≤ 0.5
C4A C30U G38C A42G | ≤ 0.5
C4A C31A C33G U47A | ≤ 0.5
C4A C31A C33G U47A A65C | 0.627
C4A C31A C33U | ≤ 0.5
C4A C31A G56A | 0.649
C4A C31A U35C A45U | ≤ 0.5
C4A C31G | 0.758
C4A C31G A40C | ≤ 0.5
C4A C31G A40U | 0.62
C4A C31G G39A G51C | ≤ 0.5

Variant | yeast fitness
C4A C31U A37G G48A U54A C55G A65U | ≤ 0.5
C4A C31U A42C C66A | 0.523
C4A C31U C46A | 0.726
C4A C33A | 0.705
C4A C33A A40U | 0.522
C4A C33A C60A U64C | ≤ 0.5
C4A C33A G39A G51C | 0.657
C4A C33G A45G | ≤ 0.5
C4A C33G A45G A70U | ≤ 0.5
C4A C33G A57G | 0.576
C4A C33U A37G | ≤ 0.5
C4A C33U A65C | ≤ 0.5
C4A C34A | 0.817
C4A C34G C46G G56A | ≤ 0.5
C4A C34G C61A | ≤ 0.5
C4A C34G C66U | 0.576
C4A C34G G38C A70G | ≤ 0.5
C4A C34G G39C | ≤ 0.5
C4A C34U | 0.666
C4A C46A G67A | 0.73
C4A C46G | 0.847
C4A C46G C60G | ≤ 0.5
C4A C46G C62U | 0.609
C4A C49A | 0.684

Variant | yeast fitness
C4A C49U A65U | ≤ 0.5
C4A C49U C55A C66U | 0.545
C4A C55A A69C A70U | ≤ 0.5
C4A C60A | 0.676
C4A C60G | 0.61
C4A C61G | 0.71
C4A C61U | 0.911
C4A C61U A69C | 0.578
C4A C66U | 0.862
C4A G6A A14G C60U | ≤ 0.5
C4A G6A A21C C24U | 0.562
C4A G6A A65G | 0.56
C4A G6A C11A C22U C29U C55A G68U | ≤ 0.5
C4A G6A C11A C22U C29U C61A G67A | ≤ 0.5
C4A G6A C33U A43U C49G G50C C61U C66U | ≤ 0.5
C4A G6A G25A C29G A57G | ≤ 0.5
C4A G6A U16C G38A G58C C66U | ≤ 0.5
C4A G6A U28G A37G | 0.738
C4A G6C C22U G51C C62A | ≤ 0.5
C4A G6C C55U | ≤ 0.5
C4A G6C C55U G68C | ≤ 0.5
C4A G6C G10A U28A | ≤ 0.5
C4A G6C U8A A20C A21U C33U C46U A57G | ≤ 0.5
C4A G9A A45G | ≤ 0.5

Variant | yeast fitness
C4A G9A C24U C30U A36G G67A | 0.565
C4A G9A U16A C30U A40G C46U | ≤ 0.5
C4A G9C A14G C30A G39A | ≤ 0.5
C4A G9C C11G A21C C55U C62U G67C | ≤ 0.5
C4A G9C C11G A45C | 0.508
C4A G9C C11G G44A C60U G67C | ≤ 0.5
C4A G9C C30A G39A | 0.51
C4A G9C C30A G39A G56C | ≤ 0.5
C4A G9C C30A G39A G58A | ≤ 0.5
C4A G10A | 0.819
C4A G10A A14G C31A | ≤ 0.5
C4A G10A A36U | ≤ 0.5
C4A G10A G23A | ≤ 0.5
C4A G10A G56C C60G C66U | ≤ 0.5
C4A G10A U54A | ≤ 0.5
C4A G10C A69C | ≤ 0.5
C4A G10C C11U C27U A45U U59C C60G | ≤ 0.5
C4A G10C C11U G41A A45C A65U | ≤ 0.5
C4A G10C C29G A65G | ≤ 0.5
C4A G10C C33U C46G U54A | ≤ 0.5
C4A G10C U26A U64A | ≤ 0.5
C4A G12A | 0.666
C4A G12A A45U | 0.546
C4A G12A C31U U59A G63A | ≤ 0.5

Variant | yeast fitness
C4A G12C A21C C22G C55A C60U C62G A69C | ≤ 0.5
C4A G12C U13G C30U | 0.55
C4A G12C U13G C30U A65U | ≤ 0.5
C4A G12C U19C C24G A43U C61U | 0.532
C4A G12C U19C C24G A43U G67A | ≤ 0.5
C4A G17A | 0.718
C4A G17A C27G C55U | 0.62
C4A G17A C60G | 0.697
C4A G17A G18A G25A C55A | ≤ 0.5
C4A G17A G41A A69U | ≤ 0.5
C4A G17A G41A U47C G50C | ≤ 0.5
C4A G17A U19C G41A C66U | ≤ 0.5
C4A G17C A20C A21U C27U C33G G63A G67A | ≤ 0.5
C4A G17C C22U | ≤ 0.5
C4A G17C G23C | ≤ 0.5
C4A G17C G23C A45C C66U | ≤ 0.5
C4A G17C G23C A57C | ≤ 0.5
C4A G18A A20C U26G C27U C49U A69C | ≤ 0.5
C4A G18A C27A A37C G56A | 0.579
C4A G18A C27U U28G C33G A36G | ≤ 0.5
C4A G18A C34G C66U | ≤ 0.5
C4A G18A G25C | 0.515
C4A G18A G58A A70U | ≤ 0.5
